This is an account of results in article PMC2860672 (Biochemistry, 2010).

Values after ≈ are worked out from the molar mass of the structure shown. Like-named read-outs stand apart in the source and are kept apart here.

Data set [1] deals with M. tuberculosis. Particulars: cited from earlier work.
Data set [2] relates to Nc1ccc(C(=O)O)c(O)c1. The data set can be described thus: purified protein, by the assay type. Particulars: other: 25°C, pH 7.8, the other substrates fixed and saturating.
The subject of data set [3] is O=C(O)c1cccc(O)c1O. The data set can be described thus: purified protein, by the assay type. Particulars: other: 25°C, pH 7.8, the other substrates fixed and saturating.
In data set [4] the test system is O=C(O)c1cccc(O)c1. The data set can be described thus: purified protein, by the assay type. The settings on record: other: 25°C, pH 7.8, the other substrates fixed and saturating.
Data set [5] deals with T1, EntE (Escherichia coli, UniProt P10378). The format is biochemical. In outline: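 Stopped-flow coupled assay (myokinase/pyruvate kinase/LDH, NADH at 340 nm) in 100 mM HEPES pH 7.8, 10 mM MgCl2, 25°C. […] Bisubstrate adenylate analogues were varied. Equal volumes were mixed with 16 nM EntE and followed for 4 min. The first 20 s were discarded. Five traces were averaged per concentration and fitted to a slow-onset equation; kobs was plotted against inhibitor concentration.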
T1 sequence (P10378 whole entry): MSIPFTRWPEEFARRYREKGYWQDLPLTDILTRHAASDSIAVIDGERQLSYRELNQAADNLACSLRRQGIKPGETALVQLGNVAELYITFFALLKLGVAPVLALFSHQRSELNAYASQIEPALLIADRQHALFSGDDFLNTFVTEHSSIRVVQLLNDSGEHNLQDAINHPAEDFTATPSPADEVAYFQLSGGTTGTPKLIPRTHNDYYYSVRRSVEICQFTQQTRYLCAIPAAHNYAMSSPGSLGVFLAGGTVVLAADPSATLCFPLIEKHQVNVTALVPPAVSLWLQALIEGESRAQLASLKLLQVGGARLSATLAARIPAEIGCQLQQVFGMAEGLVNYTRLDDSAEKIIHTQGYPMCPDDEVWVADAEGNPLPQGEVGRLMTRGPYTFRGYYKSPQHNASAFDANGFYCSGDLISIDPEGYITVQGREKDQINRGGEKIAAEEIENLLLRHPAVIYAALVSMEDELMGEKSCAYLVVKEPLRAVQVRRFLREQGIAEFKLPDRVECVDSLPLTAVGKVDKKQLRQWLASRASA

Data set [6] addresses T1, EntE. The data set can be described thus: ITC of Sal-AMS and DHB-AMS with EntE. Type of data set: binding.
The target in data set [7] is EntE (dihydroxybenzoate-AMP ligase) (Escherichia coli, UniProt P10378). Particulars: for Km / kcat: pH 7.8.
Chain of EntE (dihydroxybenzoate-AMP ligase) (P10378 whole entry): as above
The target in data set [8] is T1, EntE. Nature of the data set: ITC of DHB binding to free EntE. In outline:
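DHB binding was run by ITC at 25°C in 50 mM HEPES pH 7.8, 10 mM MgCl2. EntE was dialysed against this buffer and ligand was prepared in the dialysate. EntE concentration came from ε280 = 58 790 M⁻¹ cm⁻¹ and DHB by weight. 50 μM EntE in the cell; 1 mM DHB injected 5 μL every 230 s.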

For data set [9], the target named is T1, EntE. Nature of the data set: Dead-end inhibition of EntE by AMPCPP, coupled assay. The format is biochemical. The settings on record: holo-EntB-ArCP 4 μM.
In data set [10] the target is T1, EntE. Particulars: competitive ligand in displacement ITC; cited from earlier work.
Where [11] appears, read: 25°C, the other substrates fixed and saturating.

For `NNC(=O)c1ccncc1` [isoniazid], the MIC99 in [1] was 0.18 µM (≈ 0.0247 µg/mL).

“EntE (dihydroxybenzoate-AMP ligase) (Escherichia coli K-12)”: the Michaelis constant (Km) in data set [2] is 3100 ± 300 µM. Moreover, in data set [3], the Michaelis-Menten constant (Km) is 2.5 ± 0.3 µM and the kcat/Km was found to be 880000 M⁻¹ s⁻¹. Also, in [4], the Km stood at 70 ± 8 µM, the catalytic constant (kcat) was 0.3 ± 0.01 s⁻¹ and the kcat/Km was 4600 M⁻¹ s⁻¹.

For `Nc1ncnc2c1ncn2[C@@H]1O[C@H](COS(=O)(=O)NC(=O)c2cccc(O)c2O)[C@@H](O)[C@H]1O` [DHB-AMS, 5′-O-[N-(2,3-dihydroxybenzoyl)sulfamoyl]adenosine], the Ki in [5] was 3.8 nM. In addition, the type of inhibition entry in [5] (time-courses of product formation) is “slow-onset tight-binding inhibitors”. In data set [6] (293 K, calculated from eq 11), the TΔS is -0.4 kcal/mol and the “−ΔG” value was 15.0 kcal/mol. Further, the “fold lower KD than Sal-AMS” value in data set [6] (ITC) is listed as 10 fold. In data set [6] (KA, displacement ITC with 200 mM salicylic acid, 293 K, pH 8.0), this compound gave a Kd of 0.00627 nM. The same compound yielded a Kd in [6] (KD, displacement ITC with salicylic acid, KD = 1/KA, 20°C) of 0.0075 nM. For the same compound, the “n (number of binding sites per monomer)” value in data set [6] (displacement ITC) is on record as 1.12 ± 0.03. Besides, in [6] (stoichiometric titration at high c, 293 K), the “−ΔH” value stood at 15.4 kcal/mol.

As for `Nc1ccc(C(=O)O)cc1` [4-aminobenzoic acid], the “substrate activity for the EntE reaction” value in data set [7] (tested as substrate in the coupled assay) is recorded as “no activity was observed”.

As to `CC(C)(CO)[C@@H](O)C(=O)NCCC(=O)NCCS` [D-pantetheine], in [7] (setting [11]), the Km came to 34200 ± 2000 µM and the kcat is 0.9 ± 0.1 s⁻¹.

In the case of `O=C(O)c1cccc(O)c1O` [DHB, 2,3-dihydroxybenzoic acid], in data set [8], binding was characterised by a dissociation constant (Kd) of 8700 nM. Also, the n in data set [8] (one-set of sites model) was 0.824 ± 0.00512. For the same compound, in data set [8] (one-set of sites model, 25°C), the KA stood at 115000 ± 2800 M⁻¹, the ΔH was -16.5 ± 0.14 kcal/mol and the ΔS is recorded as −32.2 cal mol^−1 K ^−1.

Regarding `Nc1ncnc2c1ncn2C1OC(COP(=O)(O)CP(=O)(O)OP(=O)(O)O)C(O)C1O` (stereo not drawn) [AMPCPP, α, β-methyleneadenosine 5′-triphosphate], in data set [9] (varied ATP, saturating DHB (80 μM)), the “inhibition pattern versus ATP” value is “competitive inhibition”. Moreover, in [9] (varied DHB, saturating ATP (5 mM)), the “inhibition pattern versus DHB” value is “uncompetitive inhibition”.

For `O=C(O)c1ccccc1O` [salicylic acid], the Km in data set [7] (setting [11]) came to 70 ± 4 µM. Besides, in [7], the kcat is 0.8 ± 0.1 s⁻¹. For the same compound, the “KA^B” value in data set [10] was 4740 M⁻¹.
